Only a selection was taken, and hits are over-represented in it overall.
Pyk2 oligo antag = antagonists of Pyk2 self-association, primary screen, Q293 cells, FERM NanoBiT luminescence, HTS. actives 0.83% (n = 99,000). hits give low values. Protein-tyrosine kinase 2-beta (Homo sapiens), Q14289. z-score (the deposit names both 25 µM and 10 µM);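 active = Z-score of -3 or lower, scaled per plate to the spread of control and sample wells; inactive = z-score above -3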;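 also: negative z-score means lost luminescence so less FERM oligomerization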
H69AR growth 86K = proliferation blockers of H69AR lung cancer cells, primary screen, cell-based, human, 86K library. H69AR lung tumor viability, ATP luminescence, 72 h; hits give low values. AID 598, 2007. viability, % at 10 µM. actives 6% (n = 85,000);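 active = viability at or below 40%; inactive = viability above 40%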;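 also: multidrug resistant small cell line overexpressing MRP-1 efflux transporter; 100% = mean luminescence of untreated control wells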
HUVEC prolif 384 = inhibitors of HUVEC proliferation, primary screen, cell-based, 384-well. CellTiter-Glo luminescence, 72 h; hits give low values. viability, % at 10 µM (by protocol). actives 1.1% (n = 86,000);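 active = viability at or below 30%; inactive = viability above 30%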;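 also: 100% = median luminescence of DMSO-only cell control wells on each plate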
bCat KO growth = primary screen for growth suppressors in beta-catenin knockout HCT116 cells (colon tumor, human); actives 1.5% (n = 140,000); AID 818, 2007; HCT116 beta-catenin knockout viability, CellTiter-Glo, 60 h; hits give low values; viability, % at 10 µM;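 active = viability at or under a set limit, the compound median less 4 SD, cut at about 6% in these data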;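 also: 0% = Hyamine 1622 control at 20 µM and 100% = untreated cell control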
PTEN del growth = growth suppression of PTEN-null HCT116, primary screen, cell-based, CellTiter-Glo; HCT116 PTEN-null viability, 60 h; hits give low values; viability, % at 10 µM; actives 1.2% (n = 140,000); AID 827, 2007;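 active = viability at or below a set limit, 4 SD under the median of all tested compounds, cut at about 3.7% in these data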;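 also: PTEN knockout HCT116 line with beta catenin targeted HCT116 as companion control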
Lung fibro prol = antiproliferative effect on LL 47 fibroblasts – human, LL 47 cells, CellTiter-Glo luminescence, primary screen; LL 47 human lung fibroblast viability, ATP luminescence; hits give low values; viability, % at 10 µM; actives 1.1% (n = 85,000); AID 719, 2007;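 active = viability at or below 50% in the single dose screen; inactive = viability above 50%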;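 also: compound exposure lasted 72 h before the ATP readout; 100% = median luminescence of untreated cell-only wells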
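Material: Human LL 47 lung fibroblast cells | Input: 1,150 cells/well | Buffer or medium: IMEM plus 15% FBS | Compound dosing: 0.1% DMSO in all compound wells | Times: Overnight cell rest, 72 h compound treatment at 37 °C | Signal: CellTiter-Glo luminescence measuring cellular ATP | Measure: % viability versus median cells-only luminescence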
Numbers without * were called inactive; nt = not tested or not shown.

SMILES | Pyk2 oligo antag | H69AR growth 86K | HUVEC prolif 384 | bCat KO growth | PTEN del growth | Lung fibro prol
CCOC(=O)CS(=O)(=O)c1nc(-c2ccc(F)cc2)cc(C(F)(F)F)n1 | -0.08 | 4.4* | 23.5* | 100.9 | 95.2 | 2.9*
CCOc1ccc(S(=O)(=O)NN)cc1 | 1.02 | nt | nt | 93.7 | 99.2 | nt
COC(=O)c1ccc(Sc2nnnn2-c2ccccc2)c([N+](=O)[O-])c1 | -0.64 | nt | nt | 6.0* | 6.2 | nt
Cc1ccc(OCCn2cc(/C(N)=N/O)c3ccccc32)cc1C | -1.08 | 34.9* | 88.2 | 71.3 | 72.7 | 89.0
CCOc1cc2[nH]c(=S)n(CCCOC)c(=O)c2cc1OCC | -1.28 | 71.4 | 88.6 | 95.7 | 95.0 | 96.4
Cc1c(-c2ccccc2)nc2ccccc2c1C(=O)NCc1cccs1 | nt | nt | nt | 70.8 | 63.1 | nt
Cc1c(C(=O)OCCOC(C)C)[nH]c2c1C(=O)CC(c1ccco1)C2 (stereo not drawn) | nt | 41.5 | 57.4 | 11.8 | 13.0 | 63.7
CC(=O)N(C)C1=C(N2CCOCC2)C(=O)c2ccccc2C1=O | -0.97 | nt | nt | 0.7* | 0.8* | nt
CC1CCc2ccc(F)cc2N1S(=O)(=O)c1cccs1 (stereo not drawn) | -0.63 | 27.4* | 83.2 | 43.8 | 45.8 | 89.2
O=C(CCNc1ccc(F)c(Cl)c1)c1ccco1 | -0.02 | 1.8* | 70.9 | 2.2* | 20.4 | 96.0
Cc1ccc(C2Nc3ccccc3C(=O)N2Cc2ccco2)cc1 (stereo not drawn) | -1.49 | 29.8* | 84.2 | 32.1 | 36.9 | 88.0
COc1ccc(-c2cc(-c3ccccc3)c(C#N)c(S(C)(=O)=O)n2)cc1 | 14.3 | 3.6* | 26.0* | 1.1* | 0.9* | 70.8
COCCCn1c2nc3ccccc3nc2c2c(=O)n(Cc3ccccc3Cl)cnc21 | nt | 3.2* | 27.1* | nt | nt | 69.2
CCOC(=O)N1CCN(C(=O)c2cn(CC(C)C)c(=O)c3c2c2ccccc2n3C)CC1 | 1.47 | 75.4 | 97.4 | 82.6 | 91.1 | 90.2
Cc1ccc(NC(=O)COc2ccc(/C=C3/SC(=Nc4ccccc4)N(Cc4cccnc4)C3=O)cc2)cc1 | 1.61 | nt | nt | 2.7* | 2.2* | nt
COc1ccc(CCn2c(N3CCOCC3)nc3c2c(=O)[nH]c(=O)n3C)cc1 | 1 | 24.6* | 89.4 | 95.5 | 91.1 | 91.9
O=C(Cc1cccc(C(F)(F)F)c1)NCc1ccc(Cl)cc1Cl | -0.58 | nt | nt | 77.4 | 76.2 | nt
NC(=O)CNC(=O)[C@@H]1CC2(CC(c3ccc(Cl)cc3)=NO2)CN1C(=O)c1ccc(Br)cc1 (stereo partly drawn) | nt | nt | nt | 90.5 | 106.5 | nt
COc1ccccc1NC(=O)c1oc2ccccc2c1NC(=O)c1cc(OC)c(OC)c(OC)c1 | 0.29 | 22.1* | 40.7 | nt | nt | 70.9
O=C(Nc1ccc2c(c1)C(=O)N(CC1CCCO1)C2=O)c1cccc(Br)c1 (stereo not drawn) | -3.15* | 79.8 | 97.6 | 89.0 | 90.9 | 102.3
CC(c1cccnc1)N(CCN(C)C)C(=O)Nc1ccc(Cl)cc1 (stereo not drawn) | nt | 92.9 | 111.3 | 89.4 | 92.2 | 104.0
Cc1ccc(-c2ccccc2NC(=O)C2C3C=CC(C3)C2C(=O)O)o1 (stereo not drawn) | 0.73 | 93.0 | 93.8 | 109.0 | 89.0 | 101.4
CC1CCCCC1NC(=O)c1ccc2c(c1)[nH]c(=O)n2C1CCCC1 (stereo not drawn) | 0.02 | 20.7* | 104.9 | 88.0 | 82.6 | 92.0
Fc1cccc(Cl)c1CSc1nnnn1-c1ccc2c(c1)OCO2 | -2 | 15.4* | 88.6 | 63.3 | 71.6 | 92.5
COc1ccc(CCNC(=O)Cn2nc([N+](=O)[O-])c(Br)c2C)cc1OC | nt | nt | nt | 102.3 | 91.1 | nt
SMILES | Pyk2 oligo antag | H69AR growth 86K | HUVEC prolif 384 | bCat KO growth | PTEN del growth | Lung fibro prol
CN(C)c1ccc(/C=C/C=C2/SC(=S)N(c3ccccc3)C2=O)cc1 | -3.05* | nt | nt | 66.5 | 69.6 | nt
COc1ccc(/C=C\C(=O)CC(O)(c2ccccc2)C(F)(F)F)cc1 (stereo not drawn) | -1.76 | 1.2* | 87.2 | 9.7 | 11.0 | 87.9
N#CC1=C(N)C(C#N)(C#N)[C@H](c2ccoc2)[C@H]2CN(Cc3ccccc3)CC=C12 | -0.06 | 4.0* | 38.9 | 89.0 | 85.4 | 69.2
CCCC1=C(C(=O)OCC)C(c2c(C)nn(-c3ccccc3)c2Cl)C(C#N)=C(N)O1 (stereo not drawn) | -1.3 | 75.6 | 93.4 | 85.2 | 83.3 | 98.6
C=CCn1c(SCC(=O)Nc2cc(C)on2)nc2sc(C)c(C)c2c1=O | -0.64 | 27.9* | 96.9 | 78.2 | 57.2 | 91.1
CCCCCC(=O)N/N=C(\C)c1ccc(N2CCCCC2)cc1 | nt | nt | nt | 95.9 | 87.2 | nt
Cc1nn(-c2nc3ccccc3[nH]2)c(N)c1-c1ccccc1 | -2.21 | 19.9* | 79.5 | 13.2 | 7.3 | 68.6
CC(C)C(C)NC(=O)CSc1nc2scc(-c3ccco3)c2c(=O)n1-c1ccccc1 (stereo not drawn) | 0.52 | 77.9 | 93.9 | 96.6 | 98.2 | 87.9
CC(=O)N1c2c(cc(Br)cc2S(=O)(=O)N2CCN(C(=O)c3ccco3)CC2)CC1C (stereo not drawn) | -0.29 | 79.7 | 103.8 | 93.6 | 87.5 | 98.1
O=C(Nc1ccc(F)cc1)Nc1nnc(-c2ccncc2)s1 | -1.79 | nt | nt | 32.2 | 20.4 | nt
CCC/C(O)=C1\C(=O)CC(C)(C)CC1=Nc1ccc(OC)cc1OC | -1.18 | 21.4* | 59.8 | 18.7 | 21.6 | 57.1
Fc1ccccc1CSc1nc2ccccc2[nH]1 | 1.6 | 98.6 | 99.2 | 99.5 | 96.4 | 90.0
Cc1ccc(NC(=O)C2(c3ccccc3)CCOCC2)c([N+](=O)[O-])c1 | nt | nt | nt | 86.3 | 97.8 | nt
CC1CC(C)CN(S(=O)(=O)c2ccc(C(=O)Nc3nnc(-c4cccs4)o3)cc2)C1 (stereo not drawn) | -4.47* | 44.8 | 4.2* | 14.1 | 6.8 | 72.0
Cc1cc(C(=O)NCCCN2CCN(c3cc(Cl)ccc3C)CC2)n(-c2ccccc2)n1 | nt | 30.9* | 68.9 | 33.9 | 38.2 | 79.7
O=C(/C=C/c1ccc(Br)cc1)NC1CCCCCC1 | -0.4 | nt | nt | 99.8 | 99.0 | nt
COc1ccc2c(c1)C1CC(C)(NC(=O)C1S(=O)(=O)c1ccc(F)cc1)O2 (stereo not drawn) | nt | nt | nt | 86.1 | 84.7 | nt
CCOC(=O)c1ccccc1OCc1cc(/C=N/n2cnnc2)ccc1OC | 0.28 | 35.4* | 85.6 | 71.2 | 72.9 | 93.9
OCc1ccnc2c(O)cccc12 | -0.3 | nt | nt | 3.2* | 2.9* | nt
CCC(C)n1c(C)nc2c(c1=O)c1nc3ccccc3nc1n2CCC1=CCCCC1 (stereo not drawn) | -1.62 | 3.6* | 99.4 | 37.0 | 43.4 | 98.4
COc1ccc(/C=C2/CCc3ccccc3C2=O)cc1OC | -0.65 | nt | nt | 37.9 | 39.1 | nt
COc1cc(C)nc(NCc2ccccc2)n1 | 0.6 | 91.8 | 99.2 | 97.2 | 99.6 | 91.2
COC(=O)c1ccc(O)c(Sc2cc(C(=O)OC)ccc2O)c1 | 1.07 | 67.5 | 77.5 | 92.3 | 95.4 | 95.6
COc1ccc(-c2cc(-c3ccc(C)cc3)nc(SCc3nnc(-c4ccccc4)o3)c2C#N)cc1OC | nt | nt | nt | 1.5* | 1.3* | nt
O=C(CSc1nc(-c2ccccc2)c(-c2ccccc2)[nH]1)NCc1ccco1 | -0.27 | 91.8 | 46.5 | 41.7 | 34.8 | 82.5
Cc1cc([N+](=O)[O-])ccc1-c1ccc(C2Nc3ccccc3C(=O)N2O)o1 (stereo not drawn) | -0.51 | nt | nt | 6.3 | 9.3 | nt
CC1CCCC(C)N1C(=O)COC(=O)C(Cc1ccccc1)NC(=O)c1cccs1 (stereo not drawn) | nt | nt | nt | 94.7 | 102.9 | nt

Compound activity deposited in PubChem BioAssay by several laboratories.
